Each block holds one compound with its values, some of them ahead of it.
How the values were obtained:
[1] = Negative inotropic activity in guinea pig left atrium assessed as decrease in atrial tension; assay type: functional, tissue-based; details: Cavia porcellus, Cardiac atrium
[2] = Negative chronotropic activity in guinea pig spontaneously beating right atrium assessed as decrease in atrial rate at 100 uM relative to control; assay type: functional, Cavia porcellus, Cardiac atrium; design: scale not given: the % may be the effect or the level left
Summary of the method: (§1)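 Guinea pig isolated atria, compound given at increasing doses. Left atrium driven at 1 Hz: percent decrease in developed tension (inotropy, EC50). Spontaneously beating right atrium: percent decrease in rate (chronotropy, EC30). Probit analysis (Litchfield-Wilcoxon), n = 6-7. Potencies not calculated when maximal effect <50%.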

[3] = Negative inotropic activity in guinea pig left atrium assessed as decrease in atrial tension at 100 uM relative to control; assay type: functional, Cavia porcellus, Cardiac atrium; design: scale not given: the % may be the effect or the level left; summary of the method: as §1
Aorta [4] = experiment: Vasorelaxant activity in potassium-depolarized guinea pig thoracic aorta assessed as inhibition of calcium-induced contraction at 100 uM; assay type: functional, Cavia porcellus; design: scale not given: the % may be the effect or the level left
[5] = Negative inotropic activity in guinea pig left atrium assessed as decrease in atrial tension at 5 uM relative to control; assay type: functional, Cavia porcellus, Cardiac atrium; design: scale not given: the % may be the effect or the level left; summary of the method: as §1
Aorta [6] = experiment: Vasorelaxant activity in potassium-depolarized guinea pig thoracic aorta assessed as inhibition of calcium-induced contraction at 50 uM; assay type: functional, Cavia porcellus; design: scale not given: the % may be the effect or the level left
[7] = Negative chronotropic activity in guinea pig spontaneously beating right atrium assessed as decrease in atrial rate at 50 uM relative to control; assay type: functional, Cavia porcellus, Cardiac atrium; design: scale not given: the % may be the effect or the level left; summary of the method: as §1
[8] = Negative inotropic activity in guinea pig left atrium assessed as decrease in atrial tension at 10 uM relative to control; assay type: functional, Cavia porcellus, Cardiac atrium; design: scale not given: the % may be the effect or the level left; summary of the method: as §1
Heart [9] = experiment: Effect on cardiac activity in guinea pig spontaneously beating heart assessed as change in atrioventricular conduction time at 1 uM relative to control; assay type: functional, Cavia porcellus
Summary of the method: (§2)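 Isolated perfused, spontaneously beating guinea pig heart. Readouts: +(dP/dt)max (maximal rate of rise of left ventricular pressure), heart rate from ECG, coronary perfusion pressure, PR interval. Given as percent change from basal at the highest concentration tested (1 µM), mean ± SEM. pEC50 taken from log concentration-response curves, n = 4-6.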

[10] = Negative chronotropic activity in guinea pig spontaneously beating right atrium assessed as decrease in atrial rate; assay type: functional; details: Cavia porcellus, Cardiac atrium; summary of the method: as §1
Heart [11] = experiment: Effect on cardiac activity in guinea pig spontaneously beating heart assessed as change in coronary perfusion pressure at 1 uM relative to control; assay type: functional, Cavia porcellus; summary of the method: as §2
[12] = target: T1, Voltage-gated L-type calcium channel (Rattus norvegicus, UniProt P22002+Q02485+P27732); experiment: Displacement of [3H]diltiazem from L-type calcium channel in Sprague-Dawley rat cardiac myocytes by liquid scintillation counting; assay type: cell-based; details: for Activity: rat
Heart [13] = experiment: Effect on cardiac activity in guinea pig spontaneously beating heart assessed as change in heart rate at 1 uM relative to control; assay type: functional, Cavia porcellus; summary of the method: as §2
[14] = Negative chronotropic activity in guinea pig spontaneously beating right atrium assessed as decrease in atrial rate at 1 uM relative to control; assay type: functional, Cavia porcellus, Cardiac atrium; design: scale not given: the % may be the effect or the level left
Heart [15] = experiment: Effect on cardiac activity in guinea pig spontaneously beating heart assessed as change in coronary perfusion pressure; details: Cavia porcellus, read-out: pEC50 (converted)
Heart [16] = experiment: Effect on cardiac activity in guinea pig spontaneously beating heart assessed as change in left ventricular pressure at 1 uM relative to control; assay type: functional, Cavia porcellus; summary of the method: as §2
Heart [17] = experiment: Effect on cardiac activity in guinea pig spontaneously beating heart assessed as change in left ventricular pressure; details: Cavia porcellus, read-out: pEC50 (converted)
[18] = Negative chronotropic activity in guinea pig spontaneously beating right atrium assessed as decrease in atrial rate at 5 uM relative to control; assay type: functional, Cavia porcellus, Cardiac atrium; design: scale not given: the % may be the effect or the level left
[19] = Negative inotropic activity in guinea pig left atrium assessed as decrease in atrial tension at 50 uM relative to control; assay type: functional, Cavia porcellus, Cardiac atrium; design: scale not given: the % may be the effect or the level left
[20] = Negative chronotropic activity in guinea pig spontaneously beating right atrium assessed as decrease in atrial rate at 10 uM relative to control; assay type: functional, Cavia porcellus, Cardiac atrium; design: scale not given: the % may be the effect or the level left; summary of the method: as §1
Aorta [21] = experiment: Vasorelaxant activity in potassium-depolarized guinea pig thoracic aorta assessed as inhibition of calcium-induced contraction; assay type: functional, Cavia porcellus; design: scale not given: the % may be the effect or the level left
[22] = target: T1, Voltage-gated L-type calcium channel; experiment: Stimulation of [3H]diltiazem binding to L-type calcium channel in Sprague-Dawley rat cardiac myocytes at 1 uM by liquid scintillation counting; assay type: cell-based
[23] = target: T1, Voltage-gated L-type calcium channel; experiment: Inhibition of L-type calcium channel in Wistar rat tail artery smooth muscle cells assessed as blockade of barium[…] current at 10 uM by whole cell patch-clamp assay
Summary of the method: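 Single smooth muscle cells isolated from rat tail main artery. Peak barium current through L-type channels [I_Ba(L)] recorded under cumulative concentrations, reported as percent inhibition. IC50 from log concentration-response curves, mean ± SEM, n = 4.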

[24] = target: T1, Voltage-gated L-type calcium channel; experiment: Inhibition of L-type calcium channel in Wistar rat tail artery smooth muscle cells assessed as blockade of barium[…] current by whole cell patch-clamp assay
Summary of the method: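 Single smooth muscle cells isolated from rat tail main artery. Peak barium current through L-type channels [I_Ba(L)] recorded under cumulative concentrations, reported as percent inhibition.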

[25] = Negative inotropic activity in guinea pig left atrium assessed as decrease in atrial tension at 1 uM relative to control; assay type: functional, Cavia porcellus, Cardiac atrium; design: scale not given: the % may be the effect or the level left
[26] = Ratio of IC50 for L-type calcium channel in Wistar rat tail artery smooth muscle cells to EC50 for negative inotropic activity in guinea pig left atrium; design: species or system Cardiac atrium

SMILES: CCOC1(c2ccc(Cl)cc2)SC=C(C)n2c1noc2=O (stereo unspecified)
Activity [5]: 53%
EC50 [1]: 270 nM
Activity (Aorta [6]): 28%
Activity [7]: 16%

SMILES: C/C(=C/SCc1ccccc1)n1c(C(=O)c2ccc(Cl)cc2)noc1=O
EC50 [1]: 1550 nM
Activity [2]: 5%
Activity [3]: 78%
Activity (Aorta [4]): 33%

SMILES: CCS/C=C(/C)n1c(C(=O)c2ccc(Cl)cc2)noc1=O
EC50 [1]: 2090 nM
Activity [19]: 75%
Activity (Aorta [4]): 27%
Activity [7]: 30%

SMILES: C/C(=C/SCc1ccccc1)n1c(C(=O)c2ccc(Br)cc2)noc1=O
Activity [20]: 31%
EC50 [1]: 1280 nM
Activity (Aorta [6]): 6%
Activity [19]: 80%

SMILES: CC1=CSC(O)(c2ccc(Cl)cc2)c2noc(=O)n21 (stereo unspecified)
Activity [8]: 80%
EC50 [1]: 800 nM
Activity (Aorta [21]): <30%
Activity (Aorta [6]): 26%
Activity [7]: 18%

SMILES: C/C(=C/S(C)(=O)=O)n1c(C(=O)c2ccc(Br)cc2)noc1=O
EC50 [1]: 280 nM
Activity [18]: 7%
Activity [22]: 25%
Activity (Aorta [6]): 6%
Activity [19]: 73%

SMILES: CC1=CSC(O)(c2ccccc2)c2noc(=O)n21 (stereo unspecified)
Activity [8]: 95%
EC50 [1]: 230 nM
Activity (Aorta [6]): 4%
Activity [7]: 14%

SMILES: C/C(=C/[S+](C)[O-])n1c(C(=O)c2ccc(Cl)cc2)noc1=O (stereo unspecified)
EC50 [1]: 210 nM
Activity [2]: 4%
Activity [19]: 71%
Activity (Aorta [4]): 7%

SMILES: C/C(=C/Sc1sc([N+](=O)[O-])cc1[N+](=O)[O-])n1c(C(=O)c2ccc(Cl)cc2)noc1=O
EC50 [1]: 1420 nM
Activity (Aorta [6]): 35%
Activity [19]: 67%
Activity [7]: 15%

SMILES: CS/C=C(/C)n1c(C(=O)c2ccc(Br)cc2)noc1=O
Activity [20]: 2%
EC50 [1]: 410 nM
Activity [23]: Not Active
Ki [12]: 0.49 µM
Activity [12]: Dose-dependent effect
IC50 [24]: 25.21 µM
Activity ([24]; rat): Dose-dependent effect
Activity [25]: <50%
Activity [19]: 95%
Activity (Aorta [4]): 10%
Ratio IC50 [26]: 60

SMILES: CCCS/C=C(/C)n1c(C(=O)c2ccc(Br)cc2)noc1=O
EC50 [1]: 1220 nM
Activity [2]: 10%
Activity [3]: 80%
Activity (Aorta [4]): 26%

More lines, in order of falling EC50 [1], values ahead:

EC50 [1]: 2070 nM
SMILES: C/C(=C/SCC(C)C)n1c(C(=O)c2ccc(Cl)cc2)noc1=O
Activity [2]: 5%
Activity [3]: 84%
Activity (Aorta [4]): 6%

EC50 [1]: 1350 nM
SMILES: C=CCS/C=C(/C)n1c(C(=O)c2ccc(Cl)cc2)noc1=O
Activity [18]: 6%
Activity [3]: 70%
Activity (Aorta [4]): 23%

EC50 [1]: 1290 nM
SMILES: C=CCS/C=C(/C)n1c(C(=O)c2ccc(Br)cc2)noc1=O
Activity [3]: 89%
Activity (Aorta [4]): 21%
Activity [7]: 18%

EC50 [1]: 1110 nM
SMILES: C/C(=C/S(C)(=O)=O)n1c(C(=O)c2ccc(Cl)cc2)noc1=O
Activity [2]: 7%
Activity [3]: 72%
Activity (Aorta [4]): 13%

EC50 [1]: 790 nM
Activity [12]: Dose-dependent effect
EC50 (Heart [15]): 21.9 nM
EC50 (Heart [17]): 9.33 nM
SMILES: COc1ccc([C@@H]2Sc3ccccc3N(CCN(C)C)C(=O)[C@@H]2OC(C)=O)cc1 [DILTIAZEM]
Activity [8]: 78%
Activity (Heart [9]): 34%
EC30 [10]: 0.07 µM
Activity (Heart [11]): -51%
Activity (Heart [13]): -25%
Activity [14]: 94%
Activity (Heart [16]): -59%
Activity (Aorta [4]): 88%
